In ChEMBL document CHEMBL4725483, “Simultaneous Inhibition of SIRT2 Deacetylase and Defatty-Acylase Activities via a PROTAC Strategy” (ACS Med Chem Lett, 2020):
pIC50: −log10 of the molar value. Calls of active or inactive are those of the source. No cut-off for these calls is given here.

What was measured:
[1] = biological target: T1, Protein cereblon/NAD-dependent protein deacetylase sirtuin-2 (Homo sapiens) (UniProt Q8IXJ6+Q96SW2); assay: Protac activity at CRBN/SIRT2 in human MCF7 cells assessed as SIRT2 degradation at 50 uM after 48 hrs by immunoblot analysis; assay type: cell-based
T1 sequence (Q96SW2 whole entry, looked up, one chain of several): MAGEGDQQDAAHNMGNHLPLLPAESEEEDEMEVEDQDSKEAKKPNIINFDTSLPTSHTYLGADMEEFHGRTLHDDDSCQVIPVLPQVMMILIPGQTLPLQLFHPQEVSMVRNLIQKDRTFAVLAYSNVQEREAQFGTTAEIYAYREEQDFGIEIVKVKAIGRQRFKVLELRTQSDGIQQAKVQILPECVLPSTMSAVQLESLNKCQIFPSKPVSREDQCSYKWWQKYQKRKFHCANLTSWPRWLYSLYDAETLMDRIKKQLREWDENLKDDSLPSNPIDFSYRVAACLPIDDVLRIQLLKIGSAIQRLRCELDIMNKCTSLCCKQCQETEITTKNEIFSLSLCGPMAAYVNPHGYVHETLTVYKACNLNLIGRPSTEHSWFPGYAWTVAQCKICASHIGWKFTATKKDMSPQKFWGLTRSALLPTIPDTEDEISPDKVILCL
How it was run: (§1)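 MCF7 cells given a range of concentrations below and above 5 μM (0.5 to 50 μM) for 48 h; SIRT2 measured by immunoblot against vehicle-treated cells.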

[2] = biological target: T1, Protein cereblon/NAD-dependent protein deacetylase sirtuin-2 (Homo sapiens); assay: Protac activity at CRBN/SIRT2 in human MCF7 cells assessed as SIRT2 degradation at 0.5 uM after 48 hrs by immunoblot analysis; assay type: cell-based; how it was run: as §1
[3] = biological target: T2, NAD-dependent protein deacetylase sirtuin-2 (Homo sapiens, UniProt Q8IXJ6); assay: Inhibition of human SIRT2 defatty-acylation activity using peptide substrate in presence of NAD+ by HPLC analysis
T2 sequence (Q8IXJ6 whole entry): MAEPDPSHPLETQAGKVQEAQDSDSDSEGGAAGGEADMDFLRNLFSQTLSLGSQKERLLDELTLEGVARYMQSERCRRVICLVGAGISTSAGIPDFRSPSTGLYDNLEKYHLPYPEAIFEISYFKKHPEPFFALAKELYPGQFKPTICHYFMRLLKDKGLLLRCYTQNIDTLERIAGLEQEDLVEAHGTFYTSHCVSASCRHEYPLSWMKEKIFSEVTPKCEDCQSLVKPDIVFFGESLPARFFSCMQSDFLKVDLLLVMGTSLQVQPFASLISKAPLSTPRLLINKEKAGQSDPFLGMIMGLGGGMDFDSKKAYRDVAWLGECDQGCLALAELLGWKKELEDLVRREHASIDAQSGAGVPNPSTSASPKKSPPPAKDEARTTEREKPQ

[4] = biological target: T3, Protein cereblon/NAD-dependent protein deacetylase sirtuin-1 (Homo sapiens) (UniProt Q96EB6+Q96SW2); assay: Protac activity at CRBN/SIRT1 in human MCF7 cells assessed as SIRT1 degradation at 5 to 10 uM after 48 hrs by immunoblot analysis; assay type: cell-based; conditions: dose microM 5-10, time 48.0 hrs
T3 sequence (Q96EB6 whole entry, looked up): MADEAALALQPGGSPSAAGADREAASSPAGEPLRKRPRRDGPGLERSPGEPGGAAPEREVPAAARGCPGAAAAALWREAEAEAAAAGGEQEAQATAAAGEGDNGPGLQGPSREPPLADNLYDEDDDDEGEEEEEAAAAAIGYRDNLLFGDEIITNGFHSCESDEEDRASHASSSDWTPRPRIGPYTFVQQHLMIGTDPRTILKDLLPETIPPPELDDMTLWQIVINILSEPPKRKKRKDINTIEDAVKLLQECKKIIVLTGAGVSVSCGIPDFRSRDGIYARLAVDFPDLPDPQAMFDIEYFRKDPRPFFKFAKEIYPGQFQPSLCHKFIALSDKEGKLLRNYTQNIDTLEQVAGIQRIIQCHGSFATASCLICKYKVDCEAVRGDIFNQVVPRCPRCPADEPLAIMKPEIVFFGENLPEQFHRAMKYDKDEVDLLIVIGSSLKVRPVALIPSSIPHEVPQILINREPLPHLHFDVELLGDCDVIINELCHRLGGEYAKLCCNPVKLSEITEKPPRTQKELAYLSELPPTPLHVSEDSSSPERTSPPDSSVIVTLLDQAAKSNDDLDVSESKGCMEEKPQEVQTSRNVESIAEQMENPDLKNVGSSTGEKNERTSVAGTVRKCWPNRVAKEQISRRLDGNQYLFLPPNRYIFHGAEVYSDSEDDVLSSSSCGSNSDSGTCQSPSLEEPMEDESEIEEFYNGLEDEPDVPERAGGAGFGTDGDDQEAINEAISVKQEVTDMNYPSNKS
T3 sequence (Q96SW2 whole entry, looked up): as the sequence (Q96SW2 whole entry, looked up, one chain of several) above
How it was run: (§2)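 MCF7 or BT-549 cells exposed to inhibitor at the indicated concentrations for 48 h; SIRT1, SIRT2 and SIRT3 levels read by immunoblot.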

[5] = biological target: T1, Protein cereblon/NAD-dependent protein deacetylase sirtuin-2 (Homo sapiens); assay: Protac activity at CRBN/SIRT2 in human MDA-MB-468 cells assessed as SIRT2 degradation after 48 hrs by immunoblot analysis; assay type: cell-based
How it was run: (§3)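 In MDA-MB-231 and MDA-MB-468 cells, SIRT2 was assessed by immunoblot after compound treatment.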

[6] = biological target: T2, NAD-dependent protein deacetylase sirtuin-2; assay: Inhibition of human SIRT2 defatty-acylation activity using peptide substrate preincubated in presence of NAD+ followed by substrate addition by HPLC analysis
How it was run: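 SIRT2 defatty-acylase reaction with compound at a range of concentrations. Compound was preincubated with NAD+ and SIRT2 before the peptide substrate was added. IC50 derived from the dose series.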

[7] = biological target: T1, Protein cereblon/NAD-dependent protein deacetylase sirtuin-2 (Homo sapiens); assay: Protac activity at CRBN/SIRT2 in human MDA-MB-231 cells assessed as SIRT2 degradation after 48 hrs by immunoblot analysis; assay type: cell-based; how it was run: as §3
[8] = biological target: NAD-dependent protein deacylase sirtuin-5, mitochondrial (Homo sapiens, UniProt Q9NXA8); assay: Inhibition of human SIRT5 deacetylation activity using H3K9Ac as substrate preincubated for 15 mins in presence of NAD+ followed by substrate addition by HPLC analysis
Sequence of NAD-dependent protein deacylase sirtuin-5, mitochondrial (Q9NXA8 whole entry): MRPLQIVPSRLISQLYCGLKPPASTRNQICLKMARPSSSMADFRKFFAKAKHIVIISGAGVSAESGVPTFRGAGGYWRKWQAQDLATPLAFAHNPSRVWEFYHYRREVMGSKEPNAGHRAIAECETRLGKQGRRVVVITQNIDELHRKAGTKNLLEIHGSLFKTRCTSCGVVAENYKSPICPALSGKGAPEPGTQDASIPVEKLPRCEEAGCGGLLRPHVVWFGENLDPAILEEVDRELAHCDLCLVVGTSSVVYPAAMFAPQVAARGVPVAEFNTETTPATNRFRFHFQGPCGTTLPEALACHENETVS
How it was run: (§4)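 In vitro sirtuin reaction mixture with compound at a range of concentrations. Compound was preincubated with NAD+ and the enzyme before the substrate peptide was added. IC50 taken from the concentration series.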

[9] = biological target: Protein cereblon/NAD-dependent protein deacylase sirtuin-6 (Homo sapiens) (UniProt Q8N6T7+Q96SW2); assay: Protac activity at CRBN/SIRT6 in human HEK293T cells assessed as abundance ratio at 5 uM incubated for 16 hrs by TMT global proteomics assay relative to DMSO; assay type: cell-based; conditions: HEK-293T
Sequence of Protein cereblon/NAD-dependent protein deacylase sirtuin-6 (Homo sapiens) (Q8N6T7 2-355 limits assumed): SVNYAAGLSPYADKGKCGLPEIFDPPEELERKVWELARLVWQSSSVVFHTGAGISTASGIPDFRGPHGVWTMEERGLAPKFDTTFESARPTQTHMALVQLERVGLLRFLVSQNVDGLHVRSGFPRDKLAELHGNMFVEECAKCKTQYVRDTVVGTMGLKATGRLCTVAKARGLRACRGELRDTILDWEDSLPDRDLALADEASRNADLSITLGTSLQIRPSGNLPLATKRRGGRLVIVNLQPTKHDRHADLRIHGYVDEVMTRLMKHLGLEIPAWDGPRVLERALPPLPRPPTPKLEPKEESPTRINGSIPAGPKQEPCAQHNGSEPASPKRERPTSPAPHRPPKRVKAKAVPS
Sequence of Protein cereblon/NAD-dependent protein deacylase sirtuin-6 (Homo sapiens) (Q96SW2 whole entry partner): as the sequence (Q96SW2 whole entry, looked up, one chain of several) above
How it was run: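 HEK 293T cells were treated for 16 h. Global proteome was quantified by Tandem Mass Tag labelling. The abundance ratio of each sirtuin was taken against DMSO-treated cells.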

[10] = biological target: Protein cereblon/NAD-dependent protein deacetylase sirtuin-3, mitochondrial (Homo sapiens) (UniProt Q9NTG7+Q96SW2); assay: Protac activity at CRBN/SIRT3 in human MCF7 cells assessed as SIRT3 degradation at 5 to 10 uM after 48 hrs by immunoblot analysis; assay type: cell-based; conditions: dose microM 5-10, time 48.0 hrs; how it was run: as §2
Sequence of Protein cereblon/NAD-dependent protein deacetylase sirtuin-3, mitochondrial (Homo sapiens) (Q96SW2 whole entry, looked up, one chain of several): as above

Homo sapiens = organism: Homo sapiens; assay: Selectivity ratio of IC50 for inhibition of human SIRT1 deacetylation activity to IC50 for inhibition of human SIRT2 deacetylation activity
How it was run: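 Ratio of SIRT1 deacetylase IC50 to SIRT2 deacetylase IC50, both measured with compound, NAD+ and enzyme preincubated before peptide substrate addition.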

[11] = biological target: T1, Protein cereblon/NAD-dependent protein deacetylase sirtuin-2 (Homo sapiens); assay: Protac activity at CRBN/SIRT2 in human MCF7 cells assessed as SIRT2 degradation at 5 uM preincubated with proteasome inhibitior MG132 for 2 hrs followed by compound addition measured after 16 hrs by immunoblot analysis; assay type: cell-based
How it was run: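 Proteasome dependence: MCF7 cells pretreated 2 h with 5 μM MG132, then cotreated with 5 μM compound plus 5 μM MG132 for 16 h more; SIRT2 detected by immunoblot.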

[12] = biological target: T1, Protein cereblon/NAD-dependent protein deacetylase sirtuin-2 (Homo sapiens); assay: Protac activity at CRBN/SIRT2 in human MCF7 cells assessed as inhibition of SIRT2 deacetylation by measuring increase in acetylated-alpha tubulin level at 5 uM measured after 12 hrs by DAPI staining based immunofluorescence microscopic analysis; assay type: cell-based
How it was run: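 MCF7 cells treated for 12 h with 5 or 10 μM, DMSO as control. Acetyl-α-tubulin (K40) was imaged by immunofluorescence, and fluorescence intensity was quantified and normalized to vehicle.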

[13] = biological target: T1, Protein cereblon/NAD-dependent protein deacetylase sirtuin-2 (Homo sapiens); assay: Protac activity at CRBN/SIRT2 in human HEK293T cells stably expressing flag-tagged K-Ras4a-G12V assessed as inhibition of SIRT2 defatty-acylation at 1 uM incubated for 48 hrs by immunoblot analysis; assay type: cell-based; conditions: HEK-293T
How it was run: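 HEK 293T cells stably overexpressing Flag-tagged K-Ras4a-G12V (confirmed by pan-Ras blot) were exposed to 1 μM compound for 48 h. SIRT1, SIRT2 and SIRT3 levels were then read by immunoblot.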

[14] = biological target: T4, NAD-dependent protein deacetylase sirtuin-3, mitochondrial (Homo sapiens, UniProt Q9NTG7); assay: Inhibition of human SIRT3 deacetylation activity using H3K9Ac as substrate preincubated for 15 mins in presence of NAD+ followed by substrate addition by HPLC analysis; how it was run: as §4
T4 sequence (Q9NTG7 whole entry): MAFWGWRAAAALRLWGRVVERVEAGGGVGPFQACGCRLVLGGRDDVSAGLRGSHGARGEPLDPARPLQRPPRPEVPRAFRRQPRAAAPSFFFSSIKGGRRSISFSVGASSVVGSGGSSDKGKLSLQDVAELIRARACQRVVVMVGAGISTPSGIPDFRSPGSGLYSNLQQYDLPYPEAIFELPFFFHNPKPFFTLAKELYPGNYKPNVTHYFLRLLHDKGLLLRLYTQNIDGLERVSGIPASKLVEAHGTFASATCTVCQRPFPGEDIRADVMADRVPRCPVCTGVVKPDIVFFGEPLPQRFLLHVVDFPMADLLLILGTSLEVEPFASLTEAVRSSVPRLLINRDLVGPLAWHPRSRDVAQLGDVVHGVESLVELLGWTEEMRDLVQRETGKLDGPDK

[15] = biological target: T3, Protein cereblon/NAD-dependent protein deacetylase sirtuin-1 (Homo sapiens); assay: Protac activity at CRBN/SIRT1 in human BT549 cells assessed as SIRT1 degradation at 5 to 10 uM after 48 hrs by immunoblot analysis; assay type: cell-based; conditions: BT-549, dose microM 5-10, time 48.0 hrs; how it was run: as §2

**Q.** How did the Activity [1] turn out when `CCCCCCCCCCCCCC(=S)NCCCC[C@H](NC(=O)CCOCCOCCOCCOCCNc1cccc2c1C(=O)N(C1CCC(=O)NC1=O)C2=O)C(=O)Nc1ccccc1` (stereo partly specified) was run?
**A.** inactive

**Q.** And the Activity [2]?
**A.** Active

**Q.** And the pIC50 [3]?
**A.** < 4.08

**Q.** And the Activity [4]?
**A.** inactive

**Q.** And the Activity [5]?
**A.** Active

**Q.** And the pIC50 [6]?
**A.** 6.96

**Q.** And the Activity [7]?
**A.** Active

**Q.** And the pIC50 [8]?
**A.** < 4.08

**Q.** And the Activity [9]?
**A.** inactive

**Q.** And the Activity [10]?
**A.** inactive

**Q.** And the Ratio IC50 (Homo sapiens)?
**A.** 500

**Q.** What about the Activity [11] of the same molecule?
**A.** inactive

**Q.** And the Activity [12]?
**A.** Active

**Q.** What about the Activity [13] of the same molecule?
**A.** Active

**Q.** What about the pIC50 [14] of the same molecule?
**A.** < 4.08

**Q.** And the Activity [15]?
**A.** inactive
